Active and inactive are the calls of the source. The rule behind the calls is not given here.

DNA (cytosine-5)-methyltransferase 1 (Homo sapiens), sequence (P26358 whole entry): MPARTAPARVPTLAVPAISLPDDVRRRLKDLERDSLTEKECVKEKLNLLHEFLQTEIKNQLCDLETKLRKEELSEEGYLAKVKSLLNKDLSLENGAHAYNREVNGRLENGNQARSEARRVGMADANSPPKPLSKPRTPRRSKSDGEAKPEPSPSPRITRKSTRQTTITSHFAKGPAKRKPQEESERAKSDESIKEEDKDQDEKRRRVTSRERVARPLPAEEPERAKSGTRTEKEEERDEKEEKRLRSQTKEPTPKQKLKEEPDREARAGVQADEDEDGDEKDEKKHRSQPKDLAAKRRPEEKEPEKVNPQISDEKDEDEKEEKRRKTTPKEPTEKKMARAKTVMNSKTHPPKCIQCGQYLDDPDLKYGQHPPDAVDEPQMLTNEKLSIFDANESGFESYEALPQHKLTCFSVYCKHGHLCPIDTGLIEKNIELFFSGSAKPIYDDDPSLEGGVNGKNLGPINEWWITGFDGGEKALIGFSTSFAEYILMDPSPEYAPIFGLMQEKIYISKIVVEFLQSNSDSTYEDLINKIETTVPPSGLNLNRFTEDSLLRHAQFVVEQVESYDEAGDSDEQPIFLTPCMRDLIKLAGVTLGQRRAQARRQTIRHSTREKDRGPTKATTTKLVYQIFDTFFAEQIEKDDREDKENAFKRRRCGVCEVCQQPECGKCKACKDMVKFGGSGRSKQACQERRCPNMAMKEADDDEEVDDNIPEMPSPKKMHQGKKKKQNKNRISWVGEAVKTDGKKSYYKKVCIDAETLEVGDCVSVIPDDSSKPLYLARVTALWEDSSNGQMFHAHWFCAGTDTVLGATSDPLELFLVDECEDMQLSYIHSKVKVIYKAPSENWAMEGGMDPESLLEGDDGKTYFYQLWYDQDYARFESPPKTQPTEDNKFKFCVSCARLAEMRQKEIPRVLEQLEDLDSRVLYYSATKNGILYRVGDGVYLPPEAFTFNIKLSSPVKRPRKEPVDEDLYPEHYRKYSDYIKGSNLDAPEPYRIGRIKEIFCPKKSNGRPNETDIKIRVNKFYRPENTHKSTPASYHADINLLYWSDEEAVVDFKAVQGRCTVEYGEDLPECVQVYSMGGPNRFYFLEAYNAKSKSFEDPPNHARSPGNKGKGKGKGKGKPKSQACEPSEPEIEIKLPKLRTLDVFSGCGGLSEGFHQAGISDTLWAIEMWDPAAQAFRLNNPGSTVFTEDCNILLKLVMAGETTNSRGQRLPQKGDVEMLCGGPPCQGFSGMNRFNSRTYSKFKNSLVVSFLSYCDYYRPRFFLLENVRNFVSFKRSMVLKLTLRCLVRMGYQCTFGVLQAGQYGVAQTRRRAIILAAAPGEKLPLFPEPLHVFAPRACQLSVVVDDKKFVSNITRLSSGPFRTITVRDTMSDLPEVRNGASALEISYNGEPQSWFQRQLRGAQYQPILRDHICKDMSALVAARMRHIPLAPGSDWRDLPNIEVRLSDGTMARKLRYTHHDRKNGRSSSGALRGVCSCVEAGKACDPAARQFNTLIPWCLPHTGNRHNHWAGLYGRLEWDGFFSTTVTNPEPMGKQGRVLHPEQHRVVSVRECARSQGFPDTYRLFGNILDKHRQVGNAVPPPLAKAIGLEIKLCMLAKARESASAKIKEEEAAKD

For one experiment, the system named is HL-60. Description: Induction of chromosomal satellite repeats demethylation in human HL60 cells at 0.5 mM after 72 hrs. It is filed as functional, cell-based. In a few lines:
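HL60 human myeloid leukemia cells exposed 72 h to 0.5 mM drug in DMSO, DMSO (1%) as control. Methylation of chromosomal satellite repeats (C1S2) assessed by COBRA assay on genomic DNA.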
With `CCN(CC)CCOC(=O)c1ccc(N)cc1`, the result was Active.

`O=[N+]([O-])c1ccc(C2=NC[C@H](CN3CCCC3)O2)cc1`: the outcome was Active.

Another experiment has as its target DNA (cytosine-5)-methyltransferase 1 (Homo sapiens) (UniProt P26358). Briefly: Inhibition of human recombinant DNMT1 expressed in Sf9 cells.
In the case of `CCN(CC)C[C@@H]1CN=C(c2ccc([N+](=O)[O-])cc2)O1`, the result was Active.

Take `CCN(CC)C[C@@H]1COC(c2ccc([N+](=O)[O-])cc2)=N1`: the result was Active.

For `O=[N+]([O-])c1ccc(C2=N[C@@H](CN3CCCC3)CO2)cc1`, the outcome was Active.

Turning to `O=[N+]([O-])c1ccc(C2=NC[C@H](CN3CCCC3)O2)cc1`, the outcome was Active.

Turning to `O=[N+]([O-])c1ccc(C2=N[C@H](CN3CCCC3)CO2)cc1`, the result was Active.

`CCN(CC)C[C@H]1CN=C(c2ccc([N+](=O)[O-])cc2)O1`: the outcome was Active.

For the compound `CCN(CC)C[C@H]1COC(c2ccc([N+](=O)[O-])cc2)=N1`, the result was Active.

(Values after ChEMBL document CHEMBL1142437, “Constrained analogues of procaine as novel small molecule inhibitors of DNA methyltransferase-1” (J Med Chem, 2008).)
